# Assay results from ChEMBL document CHEMBL4052671, “Design, synthesis, and evaluation of DNA topoisomerase II-targeted nucleosides” (Bioorg Med Chem, 2017).
# Active and inactive are the calls of the source. No cut-off for these calls is given here.
# Legend:
# [1] = test system: OVCAR-4; assay: Growth inhibition of human OVCAR4 cells incubated for 48 hrs by sulforhodamine B assay; assay type: functional; details: OVCAR-4, 48 h
# [2] = test system: MKN-1; assay: Growth inhibition of human MKN1 cells incubated for 48 hrs by sulforhodamine B assay; assay type: functional; details: MKN-1, 48 h
# [3] = Growth inhibition of human […] incubated for 48 hrs by sulforhodamine B assay; assay type: functional
# [4] = test system: HCT-116; assay: Growth inhibition of human HCT116 cells incubated for 48 hrs by sulforhodamine B assay; assay type: functional; details: HCT-116, 48 h
# [5] = test system: St-4; assay: Growth inhibition of human St-4 cells incubated for 48 hrs by sulforhodamine B assay; assay type: functional; details: St-4, 48 h
# [6] = test system: DMS-114; assay: Growth inhibition of human DMS114 cells incubated for 48 hrs by sulforhodamine B assay; assay type: functional; details: DMS-114, 48 h
# [7] = test system: PC-3; assay: Growth inhibition of human PC3 cells incubated for 48 hrs by sulforhodamine B assay; assay type: functional; details: PC-3, 48 h
# [8] = test system: NCI-H522; assay: Growth inhibition of human NCI-H522 cells incubated for 48 hrs by sulforhodamine B assay; assay type: functional; details: NCI-H522, 48 h
# [9] = test system: SK-OV-3; assay: Growth inhibition of human SKOV3 cells incubated for 48 hrs by sulforhodamine B assay; assay type: functional; details: SK-OV-3, 48 h
# [10] = test system: ACHN; assay: Growth inhibition of human ACHN cells incubated for 48 hrs by sulforhodamine B assay; assay type: functional
# [11] = test system: SF-295; assay: Growth inhibition of human SF295 cells incubated for 48 hrs by sulforhodamine B assay; assay type: functional; details: SF-295, 48 h
# [12] = test system: OVCAR-3; assay: Growth inhibition of human OVCAR3 cells incubated for 48 hrs by sulforhodamine B assay; assay type: functional; details: OVCAR-3, 48 h
# [13] = test system: U-251; assay: Growth inhibition of human U251 cells incubated for 48 hrs by sulforhodamine B assay; assay type: functional; details: U-251, 48 h
# [14] = test system: A549; assay: Growth inhibition of human A549 cells incubated for 48 hrs by sulforhodamine B assay; assay type: functional; details: A549, 48 h
# [15] = test system: NCI-H226; assay: Growth inhibition of human NCI-H226 cells incubated for 48 hrs by sulforhodamine B assay; assay type: functional; details: NCI-H226, 48 h
# [16] = test system: RXF 631; assay: Growth inhibition of human RXF631L cells incubated for 48 hrs by sulforhodamine B assay; assay type: functional; details: RXF 631, 48 h
# [17] = test system: HCT-15; assay: Growth inhibition of human HCT15 cells incubated for 48 hrs by sulforhodamine B assay; assay type: functional; details: HCT-15, 48 h
# [18] = test system: SF-268; assay: Growth inhibition of human SF268 cells incubated for 48 hrs by sulforhodamine B assay; assay type: functional; details: SF-268, 48 h
# [19] = test system: MKN-7; assay: Growth inhibition of human MKN7 cells incubated for 48 hrs by sulforhodamine B assay; assay type: functional; details: MKN-7, 48 h
# [20] = test system: DMS-273; assay: Growth inhibition of human DMS273 cells incubated for 48 hrs by sulforhodamine B assay; assay type: functional; details: DMS-273, 48 h
# [21] = test system: KM12; assay: Growth inhibition of human KM12 cells incubated for 48 hrs by sulforhodamine B assay; assay type: functional; details: KM12, 48 h
# [22] = test system: LOX IMVI; assay: Growth inhibition of human LOXIMVI cells incubated for 48 hrs by sulforhodamine B assay; assay type: functional
# [23] = test system: MCF7; assay: Growth inhibition of human MCF7 cells incubated for 48 hrs by sulforhodamine B assay; assay type: functional; details: MCF7, 48 h
# [24] = target: DNA topoisomerase 1 (Homo sapiens) (UniProt P11387); assay: Inhibition of human placenta DNA topoisomerase-1 assessed as decrease in relaxation of supercoiled pUC19 DNA at 200 uM after 30 mins by ethidium bromide staining based agarose gel electrophoresis
# Sequence of DNA topoisomerase 1 (Homo sapiens) (P11387 whole entry): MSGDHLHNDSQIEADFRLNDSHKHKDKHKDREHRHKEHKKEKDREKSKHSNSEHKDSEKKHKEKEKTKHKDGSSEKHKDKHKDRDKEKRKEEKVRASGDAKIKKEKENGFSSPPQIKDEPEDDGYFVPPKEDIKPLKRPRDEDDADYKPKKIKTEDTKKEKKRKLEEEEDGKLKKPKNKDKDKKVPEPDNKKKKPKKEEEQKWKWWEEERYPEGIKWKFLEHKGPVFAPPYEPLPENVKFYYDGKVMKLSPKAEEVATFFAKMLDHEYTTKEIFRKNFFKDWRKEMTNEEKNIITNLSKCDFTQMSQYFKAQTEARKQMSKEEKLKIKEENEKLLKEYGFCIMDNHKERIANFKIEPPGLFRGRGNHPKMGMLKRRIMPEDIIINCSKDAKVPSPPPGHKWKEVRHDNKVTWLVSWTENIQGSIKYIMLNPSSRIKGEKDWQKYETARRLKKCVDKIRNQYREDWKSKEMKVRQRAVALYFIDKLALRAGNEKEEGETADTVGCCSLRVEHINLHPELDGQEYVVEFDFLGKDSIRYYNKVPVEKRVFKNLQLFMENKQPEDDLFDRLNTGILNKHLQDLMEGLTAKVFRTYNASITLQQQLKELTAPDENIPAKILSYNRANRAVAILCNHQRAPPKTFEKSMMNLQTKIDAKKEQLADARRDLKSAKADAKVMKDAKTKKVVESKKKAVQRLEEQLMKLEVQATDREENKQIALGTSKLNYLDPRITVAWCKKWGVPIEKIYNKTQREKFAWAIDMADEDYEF
# [25] = test system: NCI-H460; assay: Growth inhibition of human NCI-H460 cells incubated for 48 hrs by sulforhodamine B assay; assay type: functional; details: NCI-H460, 48 h
# [26] = test system: HT-29; assay: Growth inhibition of human HT-29 cells incubated for 48 hrs by sulforhodamine B assay; assay type: functional; details: HT-29, 48 h
# [27] = Growth inhibition of human HBC4 cells incubated for 48 hrs by sulforhodamine B assay; assay type: functional; details: HBC4, 48 h
# [28] = Growth inhibition of human HBC5 cells incubated for 48 hrs by sulforhodamine B assay; assay type: functional; details: HBC5, 48 h
# [29] = target: T1, DNA topoisomerase 2-alpha (Homo sapiens, UniProt P11388); assay: Inhibition of recombinant human DNA topoisomerase-2alpha assessed as decrease in relaxation of supercoiled pBR322 DNA after 30 mins by ethidium bromide staining based agarose gel electrophoresis
# T1 sequence (P11388 whole entry): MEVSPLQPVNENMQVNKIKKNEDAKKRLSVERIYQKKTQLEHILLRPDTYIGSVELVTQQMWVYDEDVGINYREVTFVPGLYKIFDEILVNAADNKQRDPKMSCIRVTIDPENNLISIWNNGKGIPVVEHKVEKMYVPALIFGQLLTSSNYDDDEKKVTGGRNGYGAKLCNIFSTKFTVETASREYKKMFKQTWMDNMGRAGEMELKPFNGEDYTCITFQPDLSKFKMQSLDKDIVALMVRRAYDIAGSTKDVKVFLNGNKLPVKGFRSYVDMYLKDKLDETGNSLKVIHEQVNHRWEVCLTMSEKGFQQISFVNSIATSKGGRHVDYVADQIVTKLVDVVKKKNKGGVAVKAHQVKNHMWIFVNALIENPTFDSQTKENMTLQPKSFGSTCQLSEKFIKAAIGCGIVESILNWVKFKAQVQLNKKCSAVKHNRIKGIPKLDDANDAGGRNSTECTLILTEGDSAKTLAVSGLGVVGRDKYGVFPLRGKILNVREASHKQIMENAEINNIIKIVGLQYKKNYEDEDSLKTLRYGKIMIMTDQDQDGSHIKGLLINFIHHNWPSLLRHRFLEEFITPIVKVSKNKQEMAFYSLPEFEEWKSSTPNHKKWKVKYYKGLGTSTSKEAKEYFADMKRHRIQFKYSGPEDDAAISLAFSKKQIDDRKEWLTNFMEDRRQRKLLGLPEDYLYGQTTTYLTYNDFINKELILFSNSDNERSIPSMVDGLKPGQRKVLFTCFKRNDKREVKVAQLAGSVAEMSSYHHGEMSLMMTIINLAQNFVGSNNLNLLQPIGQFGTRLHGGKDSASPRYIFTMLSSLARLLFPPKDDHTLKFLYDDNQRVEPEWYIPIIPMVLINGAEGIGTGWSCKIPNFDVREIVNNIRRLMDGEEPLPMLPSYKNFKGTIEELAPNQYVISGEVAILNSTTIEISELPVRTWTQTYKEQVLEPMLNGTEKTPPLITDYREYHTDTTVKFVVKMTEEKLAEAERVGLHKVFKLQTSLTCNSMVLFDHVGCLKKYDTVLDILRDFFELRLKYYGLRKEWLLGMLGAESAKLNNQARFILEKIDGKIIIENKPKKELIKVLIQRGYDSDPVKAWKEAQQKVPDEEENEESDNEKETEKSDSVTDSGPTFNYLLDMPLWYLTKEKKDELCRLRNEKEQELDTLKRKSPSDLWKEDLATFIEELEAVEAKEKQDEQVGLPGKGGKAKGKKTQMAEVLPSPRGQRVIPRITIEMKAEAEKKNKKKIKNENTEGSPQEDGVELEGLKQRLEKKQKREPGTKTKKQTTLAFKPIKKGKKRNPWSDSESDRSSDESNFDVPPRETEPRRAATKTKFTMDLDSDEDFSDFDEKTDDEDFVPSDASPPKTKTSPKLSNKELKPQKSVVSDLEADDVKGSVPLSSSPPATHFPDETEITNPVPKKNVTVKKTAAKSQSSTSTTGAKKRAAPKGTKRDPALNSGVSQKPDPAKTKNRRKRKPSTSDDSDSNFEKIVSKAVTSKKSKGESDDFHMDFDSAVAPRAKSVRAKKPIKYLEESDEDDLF
# [30] = test system: OVCAR-8; assay: Growth inhibition of human OVCAR8 cells incubated for 48 hrs by sulforhodamine B assay; assay type: functional; details: OVCAR-8, 48 h
# [31] = test system: SF-539; assay: Growth inhibition of human SF539 cells incubated for 48 hrs by sulforhodamine B assay; assay type: functional; details: SF-539, 48 h
# [32] = test system: HCC 2998; assay: Growth inhibition of human HCC2998 cells incubated for 48 hrs by sulforhodamine B assay; assay type: functional; details: HCC 2998, 48 h
# [33] = test system: OVCAR-5; assay: Growth inhibition of human OVCAR5 cells incubated for 48 hrs by sulforhodamine B assay; assay type: functional; details: OVCAR-5, 48 h
# [34] = test system: MKN-45; assay: Growth inhibition of human MKN45 cells incubated for 48 hrs by sulforhodamine B assay; assay type: functional; details: MKN-45, 48 h
# [35] = test system: MKN-74; assay: Growth inhibition of human MKN74 cells incubated for 48 hrs by sulforhodamine B assay; assay type: functional; details: MKN-74, 48 h
# [36] = test system: SNB-75; assay: Growth inhibition of human SNB75 cells incubated for 48 hrs by sulforhodamine B assay; assay type: functional; details: SNB-75, 48 h
# [37] = test system: SNB-78; assay: Growth inhibition of human SNB78 cells incubated for 48 hrs by sulforhodamine B assay; assay type: functional; details: SNB-78, 48 h
# [38] = Growth inhibition of human BSY1 cells incubated for 48 hrs by sulforhodamine B assay; assay type: functional; details: BSY-1, 48 h
# [39] = test system: NCI-H23; assay: Growth inhibition of human NCI-H23 cells incubated for 48 hrs by sulforhodamine B assay; assay type: functional; details: NCI-H23, 48 h
# [40] = test system: DU-145; assay: Growth inhibition of human DU145 cells incubated for 48 hrs by sulforhodamine B assay; assay type: functional; details: DU-145, 48 h
# [41] = test system: MKN-28; assay: Growth inhibition of human MKN28 cells incubated for 48 hrs by sulforhodamine B assay; assay type: functional; details: MKN-28, 48 h
# [42] = target: T1, DNA topoisomerase 2-alpha; assay: Poison activity at recombinant human DNA topoisomerase-2alpha assessed as linear DNA formation using supercoiled pBR322 DNA as substrate at 200 uM after 30 mins by ethidium bromide staining based agarose gel electrophoresis
# Method in brief: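 Cleavage reactions: 200 ng pBR322, 6 U topo II, 30 mM Tris-HCl pH 7.6, 60 mM NaCl, 8 mM MgCl2, 3 mM ATP, 15 mM mercaptoethanol, drug in 10% DMSO; 37 °C, 30 min; SDS/proteinase K 60 min, 37 °C; 1% agarose in TBE with 0.1% SDS and ethidium bromide; linear DNA scored.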
# [43] = target: T1, DNA topoisomerase 2-alpha; assay: Inhibition of recombinant human DNA topoisomerase-2alpha assessed as decrease in relaxation of supercoiled pBR322 DNA at […] after 30 mins by ethidium bromide staining based agarose gel electrophoresis relative to control
# Method in brief: (§1)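 Topo II relaxation of supercoiled pBR322 (198 ng) with 1 U enzyme, 50 mM Tris-HCl pH 8, 120 mM KCl, 10 mM MgCl2, 0.5 mM ATP, 0.5 mM DTT, drug in <10% DMSO; 37 °C for 30 min; products run on 1% agarose in TAE, ethidium-stained, scanned; supercoiled DNA area quantified.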
# [44] = target: T1, DNA topoisomerase 2-alpha; assay: Inhibition of recombinant human DNA topoisomerase-2alpha assessed as decrease in relaxation of supercoiled pBR322 DNA at 100 uM after 30 mins by ethidium bromide staining based agarose gel electrophoresis; method in brief: as §1
compound,measurement,setting,value
COc1ccc(C2([C@H]3C[C@H](n4cc(C)c(=O)[nH]c4=O)O[C@@H]3CO[Si](C)(C)C(C)(C)C)SCCCS2)cc1OC,GI50,[1],2.88 µM
same,GI50,[2],2.29 µM
same,GI50,[3],3.47 µM
same,GI50,[4],3.63 µM
same,GI50,[5],4.47 µM
same,GI50,[6],3.31 µM
same,GI50,[7],2.29 µM
same,GI50,[8],2.69 µM
same,GI50,[9],5.25 µM
same,GI50,[10],2.51 µM
same,GI50,[11],3.72 µM
same,GI50,[12],3.72 µM
same,GI50,[13],3.8 µM
same,GI50,[14],4.68 µM
same,GI50,[15],2 µM
same,GI50,[16],4.57 µM
same,GI50,[17],4.07 µM
same,GI50,[18],6.46 µM
same,GI50,[19],2.29 µM
same,GI50,[20],3.8 µM
same,GI50,[21],4.07 µM
same,GI50,[22],3.24 µM
same,GI50,[23],3.31 µM
same,inhibition,[24],inactive
same,GI50,[25],3.63 µM
same,GI50,[26],3.89 µM
same,GI50,[27],3.8 µM
same,GI50,[28],2.51 µM
same,IC50,[29],8.1 µM
same,GI50,[30],3.89 µM
same,GI50,[31],2.19 µM
same,GI50,[32],3.31 µM
same,GI50,[33],2.88 µM
same,GI50,[34],3.31 µM
same,GI50,[35],3.24 µM
same,GI50,[36],10 µM
same,GI50,[37],5.5 µM
same,GI50,[38],1.82 µM
same,GI50,[39],3.72 µM
same,GI50,[40],3.72 µM
same,GI50,[41],3.31 µM
COc1ccc(C2([C@H]3C[C@@H](n4cc(C)c(=O)[nH]c4=O)O[C@@H]3CO[Si](C)(C)C(C)(C)C)SCCCS2)cc1OC,GI50,[1],4.9 µM
same,GI50,[2],5.01 µM
same,GI50,[3],11 µM
same,GI50,[4],5.75 µM
same,GI50,[5],12 µM
same,GI50,[6],5.62 µM
same,GI50,[7],3.63 µM
same,GI50,[8],5.62 µM
same,GI50,[9],17 µM
same,GI50,[10],6.76 µM
same,GI50,[11],8.32 µM
same,GI50,[12],11 µM
same,GI50,[13],7.41 µM
same,GI50,[14],5.37 µM
same,GI50,[15],3.39 µM
same,GI50,[16],17 µM
same,GI50,[17],9.12 µM
same,GI50,[18],12.9 µM
same,GI50,[19],3.02 µM
same,GI50,[20],4.57 µM
same,GI50,[21],11 µM
same,GI50,[22],8.13 µM
same,GI50,[23],4.37 µM
same,GI50,[25],5.62 µM
same,GI50,[26],6.17 µM
same,GI50,[27],5.01 µM
same,GI50,[28],5.75 µM
same,IC50,[29],18.5 µM
same,GI50,[30],8.32 µM
same,GI50,[31],14.1 µM
same,GI50,[32],12.9 µM
same,GI50,[33],12.9 µM
same,GI50,[34],8.32 µM
same,GI50,[35],4.27 µM
same,GI50,[36],17 µM
same,GI50,[37],12.9 µM
same,GI50,[38],3.31 µM
same,GI50,[39],11 µM
same,GI50,[40],12 µM
same,GI50,[41],4.9 µM
COc1ccc(C[C@H]2C[C@@H](n3cc(C)c(=O)[nH]c3=O)O[C@@H]2CO[Si](C)(C)C(C)(C)C)cc1OC,IC50,[29],89.2 µM
COc1cc([C@@H]2c3cc4c(cc3[C@@H](O[C@@H]3O[C@@H]5CO[C@@H](C)O[C@H]5[C@H](O)[C@H]3O)[C@H]3COC(=O)[C@H]23)OCO4)cc(OC)c1O,Activity,[42],Active
COc1ccc(C[C@H]2CC(=O)O[C@@H]2CO)cc1OC,inhibition,[43],inactive
COc1ccc(C2([C@H]3CC(=O)O[C@@H]3CO)SCCCS2)cc1OC,inhibition,[43],19.8%
same,IC50,[29],> 200 µM
COc1ccc(C[C@H]2C[C@@H](n3cc(C)c(=O)[nH]c3=O)O[C@@H]2CO)cc1OC,inhibition,[43],inactive
Cc1cn([C@H]2C[C@H](Cc3ccc(O)c(O)c3)[C@@H](CO)O2)c(=O)[nH]c1=O,inhibition,[24],inactive
same,Activity,[42],inactive
same,IC50,[29],176 µM
same,inhibition,[29],Dose-dependent effect
same,inhibition,[44],inactive
